Published values gathered from unrelated publications.
Lines come from different studies, so protocols differ.
Target: Ephrin type-B receptor 2 (EPHB2, Homo sapiens, UniProt P29323)
One construct used (P29323 19-1055): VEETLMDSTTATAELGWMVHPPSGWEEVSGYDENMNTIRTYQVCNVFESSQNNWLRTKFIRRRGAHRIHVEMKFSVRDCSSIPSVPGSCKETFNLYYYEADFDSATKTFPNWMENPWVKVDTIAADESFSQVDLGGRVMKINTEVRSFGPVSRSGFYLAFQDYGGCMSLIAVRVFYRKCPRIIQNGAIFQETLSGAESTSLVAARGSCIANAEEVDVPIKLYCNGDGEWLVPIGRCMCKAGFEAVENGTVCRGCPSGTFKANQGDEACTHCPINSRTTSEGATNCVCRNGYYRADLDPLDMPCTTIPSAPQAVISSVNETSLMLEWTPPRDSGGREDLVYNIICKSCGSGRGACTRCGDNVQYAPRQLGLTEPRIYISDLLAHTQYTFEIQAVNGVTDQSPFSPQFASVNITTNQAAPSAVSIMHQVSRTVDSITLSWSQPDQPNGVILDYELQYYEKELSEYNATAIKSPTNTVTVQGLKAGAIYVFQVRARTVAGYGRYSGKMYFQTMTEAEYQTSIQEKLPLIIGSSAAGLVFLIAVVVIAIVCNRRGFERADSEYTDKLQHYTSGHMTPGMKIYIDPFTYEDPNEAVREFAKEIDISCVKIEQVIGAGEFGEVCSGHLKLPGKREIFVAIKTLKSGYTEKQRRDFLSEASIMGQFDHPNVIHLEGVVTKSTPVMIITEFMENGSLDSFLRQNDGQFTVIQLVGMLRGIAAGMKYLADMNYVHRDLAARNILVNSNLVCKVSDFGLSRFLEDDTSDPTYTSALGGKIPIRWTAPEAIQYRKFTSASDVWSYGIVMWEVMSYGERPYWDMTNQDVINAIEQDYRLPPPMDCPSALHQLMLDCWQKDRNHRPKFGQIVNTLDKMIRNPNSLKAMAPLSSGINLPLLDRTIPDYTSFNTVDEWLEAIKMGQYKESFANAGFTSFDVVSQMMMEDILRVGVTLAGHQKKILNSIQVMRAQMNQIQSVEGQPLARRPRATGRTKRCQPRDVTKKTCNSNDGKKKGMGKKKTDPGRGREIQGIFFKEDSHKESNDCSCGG

Cc1cnc(Nc2ccc(C(=O)N3CCC(N4CCCC4)CC3)cc2)nc1-c1cc2ccccc2s1  remaining binding (binding; competition with immobilised ligand; 1 µM): 65%
CS(=O)(=O)NCC[C@H](NC(=O)c1cncc2c1cnn2-c1ccc(F)cc1)c1ccnc(S(C)(=O)=O)c1  remaining binding (cell-free assay; competition with immobilised ligand; 1 µM): 92%
COc1ncc2cc3ccccc3nc2c1C#N  remaining binding (cell-free assay; competition with immobilised ligand; 5 µM): 99%
FC(F)(F)Oc1cccc(-c2cnc3ccc(-c4ccncc4)nn23)c1  remaining binding (cell-free assay; competition with immobilised ligand; 5 µM): 96%
CO[C@@H](C)c1c(Nc2ccc([C@H](N(C)C(=O)C3CCS(=O)(=O)CC3)C(F)(F)F)cc2)cnc2cc(Cl)nn12  remaining binding (cell-free assay; competition with immobilised ligand; 1 µM): 76%
O=C(NCC1CCOCC1)c1n[nH]cc1NC(=O)c1c(F)cccc1F  remaining binding (binding; competition with immobilised ligand; 1 µM): 98%
CN(CCCC(F)(F)F)c1nccc(-c2cnn3ncccc23)n1  remaining binding (binding; 1 µM): 84%
c1cncc(-c2cccc(Nc3nccc(NC4CCCCC4)n3)c2)c1  remaining binding (binding; competition with immobilised ligand; 10 µM): 90%
CN(C)c1nccc(-c2cnc3ncccn23)n1  remaining binding (binding; 1 µM): 92%
COCCOc1nc(-c2ccc(Cl)nc2)nc2c1CN(C(=O)c1ncn3ccccc13)CC2  remaining binding (cell-free assay; competition with immobilised ligand; 0.1 µM): 79%
COc1ccnn2ncc(-c3ccnc(N(C)C)n3)c12  remaining binding (binding; 1 µM): 100%
COc1cnc(Nc2cccc(S(N)(=O)=O)c2)nc1N1CCN(c2ccccc2)CC1  remaining binding (binding; competition with immobilised ligand; 1 µM): 100%
CN(C)c1nccc(-c2cnn3ncccc23)n1  remaining binding (binding; 1 µM): 71%
O=C(O)[C@H]1[C@H](Cn2nnc3ccccc3c2=O)CC[C@@H]1C(=O)c1ccc(OCCC2CCOCC2)cc1  remaining binding (cell-free assay; competition with immobilised ligand; 1 µM): 100%
N[C@@H]1CCN(c2nccc(-c3cnn4ncccc34)n2)C1  remaining binding (binding; 1 µM): 100%
O=C(c1ccc(Nc2nccc(-c3cc4ccccc4s3)n2)cc1)N1CCC(N2CCCC2)CC1  remaining binding (binding; competition with immobilised ligand; 1 µM): 100%
C[C@@H]1CN(c2cc(-c3n[nH]c4ccc(OC5(C)CC5)cc34)ncn2)C[C@H](C)O1  remaining binding (cell-free assay; competition with immobilised ligand; 0.1 µM): 90%
C[C@H]1CCN(c2nccc(-c3cnn4ncccc34)n2)C1  remaining binding (binding; 1 µM): 0%
